In ChEMBL document CHEMBL4616681, “Discovery of 3-Pyridyl Isoindolin-1-one Derivatives as Potent, Selective, and Orally Active Aldosterone Synthase (CYP11B2) Inhibitors” (J Med Chem, 2020):
Values after ≈ are worked out from the molar mass of the structure shown.

Legend:
[1] = target: T1, Cytochrome P450 11B2, mitochondrial (Homo sapiens, UniProt P19099); test: Inhibition of human CYP11B2 expressed in human renal leiomyoblastoma cells harboring FDXR/FDX using 1-deoxycorticosterone as substrate by HTRF assay; type: cell-based
T1 sequence (P19099 whole entry): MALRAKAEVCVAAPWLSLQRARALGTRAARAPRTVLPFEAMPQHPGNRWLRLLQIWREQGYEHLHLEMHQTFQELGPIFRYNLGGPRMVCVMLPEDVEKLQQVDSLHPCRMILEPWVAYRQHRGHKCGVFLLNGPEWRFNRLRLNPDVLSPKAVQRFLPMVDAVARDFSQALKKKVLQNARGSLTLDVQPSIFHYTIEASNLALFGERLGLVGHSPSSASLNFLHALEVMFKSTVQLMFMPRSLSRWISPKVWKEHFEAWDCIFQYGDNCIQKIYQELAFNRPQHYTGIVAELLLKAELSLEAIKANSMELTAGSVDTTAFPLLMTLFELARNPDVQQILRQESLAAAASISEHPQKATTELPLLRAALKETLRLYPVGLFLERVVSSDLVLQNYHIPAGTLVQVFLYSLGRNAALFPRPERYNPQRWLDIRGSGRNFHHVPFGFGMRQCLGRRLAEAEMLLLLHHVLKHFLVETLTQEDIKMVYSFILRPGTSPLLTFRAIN
Procedure, shortened: (§1)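 Cells with endogenous FDXR/FDX and no detectable CYP11B activity, stably transfected (CMV promoter, neomycin selection, G-418 400 µg/mL) with CYP11B1 or CYP11B2 of the named species. Assayed in DMEM/F12 with 2.5% charcoal-treated FCS. Substrate 1 µM 11-deoxycorticosterone (B2) or 11-deoxycortisol (B1), 16 hr. Aldosterone or cortisol in supernatant measured by HTRF. IC50 from 4-parameter MMF fit; selectivity factor is the B1/B2 IC50 ratio.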

[2] = Selectivity ratio of IC50 for human CYP11B1 expressed in human renal leiomyoblastoma cells harboring FDXR/FDX to IC50 for human CYP11B2 expressed in human renal leiomyoblastoma cells harboring FDXR/FDX; type: cell-based; procedure, shortened: as §1
[3] = Permeability of the compound measured at 18 hrs by PAMPA; type: ADME; conditions: read-out: permeability
Procedure, shortened: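 PAMPA sandwich format. Donor: compound diluted to 150 μM (DMSO <2%) in 0.05 M MOPSO pH 6.5 with 0.5% glycocholic acid. Acceptor: 0.05 M MOPSO pH 6.5. Membrane of 10% egg lecithin with 0.5% cholesterol in dodecane. Donor measured at start; acceptor and donor measured at ~18 hr.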

[4] = Solubility of the compound in phosphate buffer at pH 6.5 shaken for 2 hrs followed by overnight incubation; type: physicochemical
Procedure, shortened: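 Lyophilisation solubility assay run in duplicate from 10 mM DMSO stock. DMSO evaporated and residue redissolved in 0.05 M phosphate, pH 6.5. Stirred 1 hr, shaken 2 hr, left overnight, then filtered. Filtrate and a 1/10 dilution analysed by HPLC-UV against a four-point calibration.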

[5] = Inhibition of cynomolgus monkey CYP11B2 expressed in human G401 cells using 1-deoxycorticosterone as substrate by HTRF assay; type: cell-based, Macaca fascicularis; conditions: g-401; procedure, shortened: as §1
[6] = Selectivity ratio of IC50 for cynomolgus monkey CYP11B1 expressed in human G401 cells to IC50 for cynomolgus monkey CYP11B2 expressed in human G401 cells; type: cell-based; procedure, shortened: as §1
[7] = Intrinsic clearance in rat liver microsomes preincubated for 10 mins followed by NADPH regenerating system addition and measured up to 30 mins by LC/MS-MS analysis; type: ADME, Microsome
Procedure, shortened: (§2)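 Liver microsomes at 0.5 mg protein/mL in 100 mM potassium phosphate, pH 7.4. Compound preincubated 10 min at 37 °C. Intrinsic clearance scaled using the well-stirred liver model.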

[8] = Plasma clearance in Wister-Han rat at 1 mg/kg, iv administered as single dose by LC/MS-MS analysis; type: ADME, organism-based; conditions: Wistar-Han
Procedure, shortened: (§3)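 Male Wistar-Han rats, single dose. IV 1 mg/kg, compound at 0.5 mg/mL in NMP:saline 30/70 (v/v). Oral 3 mg/kg, 0.25 mg/mL in 2% Klucel with 0.1% Polysorbate 80. Three rats per time point. Heparinized blood taken at eight (iv) or seven (po) time points, plasma stored at -20 °C. Plasma levels by LC/MS-MS. Non-compartmental analysis.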

[9] = AUC (0 to infinity) in Wister-Han rat at 3 mg/kg, po administered as single dose by LC/MS-MS analysis; type: ADME, organism-based; parameters: dose 3 mg/kg, route oral, time infinity; conditions: Wistar-Han, in vivo; procedure, shortened: as §3
[10] = Oral bioavailability in Wister-Han rat at 3 mg/kg administered as single dose by LC/MS-MS analysis; type: ADME, organism-based; conditions: Wistar-Han, in vivo; procedure, shortened: as §3
[11] = target: T2, Cytochrome P450 11B1, mitochondrial (Homo sapiens, UniProt P15538); test: Inhibition of human CYP11B1 expressed in human renal leiomyoblastoma cells harboring FDXR/FDX using 1-deoxycortisol as substrate by HTRF assay; type: ADME, cell-based; procedure, shortened: as §1
T2 sequence (P15538 whole entry): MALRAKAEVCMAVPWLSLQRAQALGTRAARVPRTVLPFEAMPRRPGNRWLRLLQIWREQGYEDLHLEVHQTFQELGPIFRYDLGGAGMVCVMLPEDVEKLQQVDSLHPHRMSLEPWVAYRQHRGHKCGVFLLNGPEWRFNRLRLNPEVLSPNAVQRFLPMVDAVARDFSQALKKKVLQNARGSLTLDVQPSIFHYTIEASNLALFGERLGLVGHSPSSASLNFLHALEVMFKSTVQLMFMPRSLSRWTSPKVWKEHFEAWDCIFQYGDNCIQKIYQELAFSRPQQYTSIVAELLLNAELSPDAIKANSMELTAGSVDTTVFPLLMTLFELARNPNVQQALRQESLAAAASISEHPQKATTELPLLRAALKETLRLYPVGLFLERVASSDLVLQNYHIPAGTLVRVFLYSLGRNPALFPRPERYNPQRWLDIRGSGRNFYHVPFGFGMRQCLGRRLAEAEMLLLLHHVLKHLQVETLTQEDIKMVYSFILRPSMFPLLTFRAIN

[12] = Intrinsic clearance in human liver microsomes preincubated for 10 mins followed by NADPH regenerating system addition and measured up to 30 mins by LC/MS-MS analysis; type: ADME, Microsome; conditions: read-out: CLH; procedure, shortened: as §2
[13] = Intrinsic clearance in mouse liver microsomes preincubated for 10 mins followed by NADPH regenerating system addition and measured up to 30 mins by LC/MS-MS analysis; type: ADME, Microsome; procedure, shortened: as §2
[14] = Octanol-water distribution coefficient, log D of the compound by carrier-mediated distribution system; type: physicochemical

SMILES | IC50 [1] [nM] | Ratio IC50 [2] | Papp at 18 h [3] [×10⁻⁶ cm/s] | solubility at 2 h [4] [µg/mL] | IC50 [5] [nM] | Ratio IC50 [6] | predicted hepatic clearance (CLH) [7] [mL/min/kg] | clearance [8] [mL/min/kg] | AUC(0-inf) [9] [ng·h/mL] | bioavailability [10] [%] | IC50 [11] [µM] | predicted hepatic clearance [12] [mL/min/kg] | predicted hepatic clearance (CLH) [13] [mL/min/kg] | logD [14]
Cc1ccncc1C(=O)N1CC(Oc2cncc(N3C(=O)c4ccc(Cl)cc4C3(C)C)c2)C1 | 4 | 553 | 5.4 | 290 (≈ 626 µM) | 0.9 | 1770 | 10.4 | 15.8 | 1020 | 40 | – | – | – | –
C[C@@H](NS(C)(=O)=O)c1cncc(N2C(=O)c3ccc(Cl)cc3C2(C)C)c1 | 8 | 71 | – | – | 4 | 93 | – | – | – | – | – | – | – | –
CC1(C)c2cc(Cl)ccc2C(=O)N1c1cncc(OC2CN(C(=O)c3ncccc3Cl)C2)c1 | 5 | 174 | 3.32 | 20 (≈ 41.4 µM) | 0.5 | 1120 | – | 3.1 | 10800 | 58 | – | – | – | –
CC(=O)N1CC[C@@H](Oc2cncc(N3C(=O)c4ccc(Cl)cc4C3(C)C)c2)C1 | 11 | 113 | – | – | 7 | 643 | – | – | – | – | – | – | – | –
O=C1c2ccc(Cl)cc2CN1c1cccnc1 | 179 | 60 | – | – | – | – | – | – | – | – | 10.7 | 12.8 | 76.5 | 2.52
CC(=O)N1CCC(c2cncc(N3C(=O)c4ccc(Cl)cc4C3(C)C)c2)CC1 | 5 | 77 | – | – | 2 | 466 | – | – | – | – | – | – | – | –
CS(=O)(=O)N[C@@H]1CCCc2c1cncc2N1CCc2cc(Cl)ccc2C1=O | 76 | 68 | – | – | – | – | < 20.2 | – | – | – | 5.15 | < 3.5 | – | –
CCS(=O)(=O)N1CCC(c2cncc(N3C(=O)c4ccc(Cl)cc4C3(C)C)c2)CC1 | 3 | 106 | 4.01 | 39 (≈ 87.1 µM) | 0.4 | 430 | 35.1 | 29.7 | 1460 | 87 | – | – | – | –
Cn1cc(C(=O)N2CC(Oc3cncc(N4C(=O)c5ccc(Cl)cc5C4(C)C)c3)C2)cn1 | 0.5 | 4160 | 3.45 | 310 (≈ 686 µM) | – | – | 6.4 | 3.8 | 7880 | 60 | – | – | – | –
CC(=O)N1CCC(Oc2cncc(N3C(=O)c4ccc(Cl)cc4C3(C)C)c2)CC1 | 4 | 61 | – | – | 2 | 225 | – | – | – | – | – | – | – | –
Cc1cccnc1C(=O)NCc1cncc(N2C(=O)c3ccc(Cl)cc3C2(C)C)c1 | 9 | 89 | – | – | – | 191 | – | – | – | – | – | – | – | –
CC(=O)N1CC[C@H](Oc2cncc(N3C(=O)c4ccc(Cl)cc4C3(C)C)c2)C1 | 7 | 81 | – | – | 5 | 193 | – | – | – | – | – | – | – | –
CC1(C)c2cc(Cl)ccc2C(=O)N1c1cncc(N2CCN(S(C)(=O)=O)CC2)c1 | 2 | 146 | 6.03 | 91 (≈ 209 µM) | 0.2 | 170 | 16.8 | 16.6 | 1640 | 54 | – | – | – | –
CC(=O)N1CC2(C1)CN(c1cncc(N3C(=O)c4ccc(Cl)cc4C3(C)C)c1)C2 | 23 | 640 | – | – | – | – | 3.71 | – | – | – | – | – | – | –
CC(=O)NCc1cncc(N2C(=O)c3ccc(Cl)cc3C2(C)C)c1 | 59 | 47 | – | – | 14 | 333 | – | – | – | – | – | – | – | –
CC(=O)N[C@@H]1CCCc2c1cncc2N1CCc2cc(Cl)ccc2C1=O | 54 | 73 | – | – | – | – | < 20.2 | – | – | – | 3.92 | 4.3 | – | –
CCS(=O)(=O)N1CC2(CN(c3cncc(N4C(=O)c5ccc(Cl)cc5C4(C)C)c3)C2)C1 | 16 | 855 | – | – | 1 | 19700 | 0.87 | – | – | – | – | – | – | –
CCC(=O)N[C@@H]1CCCc2c1cncc2N1CCc2cc(Cl)ccc2C1=O | 119 | – | – | – | – | – | < 20.2 | – | – | – | 3.33 | < 3.5 | – | –
CC(=O)N1CCN(c2cncc(N3C(=O)c4ccc(Cl)cc4C3(C)C)c2)CC1 | 9 | 80 | – | – | 3 | 236 | 17.7 | – | – | – | – | – | – | –
CC1(C)c2cc(Cl)ccc2C(=O)N1c1cncc(CNS(C)(=O)=O)c1 | 33 | 49 | – | – | 10 | 179 | – | – | – | – | – | – | – | –
